Key:
A498 [1] = assay: Growth inhibition of human A498 cells assessed as cell growth at 10 uM after 48 hrs by sulforhodamine B assay; format: functional; details: A498, 48 h, read-out: Activity
Summary of the method: (§1)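 NCI-60 single-dose screen at 10 µM: cells in RPMI 1640 with 5% FBS, preincubated 24 h, then exposed 48 h at 37 °C. TCA fixation (16% final for suspension cells), SRB staining, absorbance 515 nm. Percent growth relative to time-zero and untreated control plates; negative values indicate cell kill.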

[2] = Growth inhibition of human HCC2998 cells after 48 hrs by sulforhodamine B assay; format: functional; details: HCC 2998, 48 h
Summary of the method: (§2)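 NCI-60 screen: cells in RPMI 1640 with 5% FBS and 2 mM glutamine, 5000–40,000 cells/well, preincubated 24 h. Five concentrations (10-fold dilutions; 100 to 0.001 µM) applied for 48 h at 37 °C. TCA fixation, SRB stain, absorbance at 515 nm. Time-zero plates included; GI50 where 100×(T−T0)/(C−T0)=50.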

SF-539 [3] = assay: Growth inhibition of human SF539 cells assessed as cell growth at 10 uM after 48 hrs by sulforhodamine B assay; format: functional; details: SF-539, 48 h, read-out: Activity
Summary of the method: (§3)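 Single-dose NCI-60 screen: adherent cells in RPMI 1640 with 5% FBS were exposed to 10 µM for 48 h at 37 °C after a 24 h preincubation. They were fixed in situ with cold TCA (10% final), stained with 0.4% SRB in 1% acetic acid, solubilized in 10 mM Tris base, and read at 515 nm. Percent growth was taken relative to time-zero and control plates.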

UACC-62 = assay: Growth inhibition of human UACC62 cells after 48 hrs by sulforhodamine B assay; format: functional; details: UACC-62, 48 h
Summary of the method: (§4)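 NCI-60 five-dose screen. Cells were grown in RPMI 1640 with 5% FBS and 2 mM L-glutamine, plated at 5000–40,000 cells/well and incubated 24 h before dosing, with T0 plates TCA-fixed. DMSO stocks were diluted to doses of […] and exposed 48 h at 37 °C, 5% CO2. Cells were fixed with cold TCA (final 10%, 60 min, 4 °C), stained with 0.4% SRB in 1% acetic acid for 10 min, solubilized in 10 mM trizma base and read at 515 nm. GI50 is where 100×(T−T0)/(C−T0)=50.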

CCRF-CEM = assay: Growth inhibition of human CCRF-CEM cells after 48 hrs by sulforhodamine B assay; format: functional; summary of the method: as §2
HOP-62 = assay: Growth inhibition of human HOP62 cells after 48 hrs by sulforhodamine B assay; format: functional; details: HOP-62, 48 h; summary of the method: as §2
NCI-H226 = assay: Growth inhibition of human NCI-H226 cells assessed as cell growth at 10 uM after 48 hrs by sulforhodamine B assay; format: functional; details: NCI-H226, 48 h, read-out: Activity; summary of the method: as §3
SF-268 = assay: Growth inhibition of human SF268 cells after 48 hrs by sulforhodamine B assay; format: functional; details: SF-268, 48 h
Summary of the method: (§5)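 NCI-60 panel cells grown in RPMI 1640 with 5% FBS and 2 mM L-glutamine, seeded at 5000–40,000 cells/well and preincubated 24 h. Five 10-fold dilutions (0.001–100 µM) from DMSO stocks were added for 48 h at 37 °C. Adherent cells were fixed with cold TCA (10% final) for 60 min at 4 °C, stained with 0.4% SRB, and read at 515 nm. GI50 was set where 100×(T−T0)/(C−T0)=50.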

U-251 = assay: Growth inhibition of human U251 cells assessed as cell growth at 10 uM after 48 hrs by sulforhodamine B assay; format: functional; details: U-251, 48 h, read-out: Activity
Summary of the method: (§6)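 Single-dose NCI-60 test at 10 µM. Cells were grown in RPMI 1640 with 5% FBS and 2 mM L-glutamine, preincubated 24 h, with T0 plates TCA-fixed. Exposure was 48 h at 37 °C, 5% CO2. Cells were fixed with cold TCA (final 10%, 4 °C, 60 min), stained with SRB and read at 515 nm. Percent growth was taken relative to T0 and untreated control; negative values denote cell kill.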

SF-539 [4] = assay: Growth inhibition of human SF539 cells after 48 hrs by sulforhodamine B assay; format: functional; details: SF-539, 48 h; summary of the method: as §5
M14 = assay: Growth inhibition of human M14 cells after 48 hrs by sulforhodamine B assay; format: functional; details: M14, 48 h; summary of the method: as §2
HT-29 = assay: Growth inhibition of human HT-29 cells after 48 hrs by sulforhodamine B assay; format: functional; details: HT-29, 48 h; summary of the method: as §2
A498 [5] = assay: Growth inhibition of human A498 cells after 48 hrs by sulforhodamine B assay; format: functional; details: A498, 48 h; summary of the method: as §2
MDA-MB-231 [6] = assay: Growth inhibition of human MDA-MB-231 cells after 48 hrs by sulforhodamine B assay; format: functional; details: MDA-MB-231, 48 h; summary of the method: as §5
SNB-75 = assay: Growth inhibition of human SNB75 cells assessed as cell growth at 10 uM after 48 hrs by sulforhodamine B assay; format: functional; details: SNB-75, 48 h, read-out: Activity; summary of the method: as §6
MOLT-4 = assay: Growth inhibition of human MOLT4 cells assessed as cell growth at 10 uM after 48 hrs by sulforhodamine B assay; format: functional; details: MOLT-4, 48 h, read-out: Activity
Summary of the method: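 Single 10 µM dose applied to suspension cells in RPMI 1640 with 5% FBS and 2 mM L-glutamine for 48 h at 37 °C. Settled cells were fixed with 80% TCA (16% final), stained with SRB, and read at 515 nm. Percent growth was calculated against time-zero and untreated control optical densities.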

SF-295 = assay: Growth inhibition of human SF295 cells assessed as cell growth at 10 uM after 48 hrs by sulforhodamine B assay; format: functional; details: SF-295, 48 h, read-out: Activity; summary of the method: as §3
[7] = Growth inhibition of human Hs 578T cells assessed as cell growth at 10 uM after 48 hrs by sulforhodamine B assay; format: functional; details: read-out: Activity; summary of the method: as §1
T47D = assay: Growth inhibition of human T47D cells after 48 hrs by sulforhodamine B assay; format: functional; summary of the method: as §4
MDA-MB-231 [8] = assay: Antiproliferative activity against human MDA-MB-231 cells by MTT assay; format: functional, cell-based
Summary of the method: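 Cells plated at 8 × 10^3/well (MDA-MB-231) or 10^4/well (MCF7) in 96-well plates. Compounds fed in media with 5% FBS (MDA-MB-231) or 1% FBS (MCF7). MTT read-out of viable cells.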

ACHN = assay: Growth inhibition of human ACHN cells after 48 hrs by sulforhodamine B assay; format: functional; summary of the method: as §2
MDA-MB-435 = assay: Growth inhibition of human MDA-MB-435 cells assessed as cell growth at 10 uM after 48 hrs by sulforhodamine B assay; format: functional; details: MDA-MB-435, 48 h, read-out: Activity; summary of the method: as §3
PC-3 = assay: Growth inhibition of human PC3 cells assessed as cell growth at 10 uM after 48 hrs by sulforhodamine B assay; format: functional; details: PC-3, 48 h, read-out: Activity; summary of the method: as §3
Malme-3M = assay: Growth inhibition of human MALME-3M cells after 48 hrs by sulforhodamine B assay; format: functional; summary of the method: as §5
UACC-257 = assay: Growth inhibition of human UACC257 cells after 48 hrs by sulforhodamine B assay; format: functional; details: UACC-257, 48 h; summary of the method: as §4

Compound | growth at 10 µM (A498 [1]) [%] | GI50 [2] [µM] | growth at 10 µM (SF-539 [3]) [%] | GI50 (UACC-62) [µM] | GI50 (CCRF-CEM) [µM] | GI50 (HOP-62) [µM] | growth at 10 µM (NCI-H226) [%] | GI50 (SF-268) [µM] | growth at 10 µM (U-251) [%] | GI50 (SF-539 [4]) [µM] | GI50 (M14) [µM] | GI50 (HT-29) [µM] | GI50 (A498 [5]) [µM] | GI50 (MDA-MB-231 [6]) [µM] | growth at 10 µM (SNB-75) [%] | growth at 10 µM (MOLT-4) [%] | growth at 10 µM (SF-295) [%] | GI50 (T47D) [µM] | GI50 (ACHN) [µM] | growth at 10 µM (MDA-MB-435) [%] | further results
CC(C)=CCC/C(C)=C/CC/C(C)=C/CC[C@]1(C)CCc2c3c(c(C)c(C)c2O1)OCN(CCCCCO)C3 | 97.4 | 2.53 | 106 | 5.87 | 7.83 | 5.9 | 102 | 7.13 | 58.6 | 6.26 | 6.63 | 3.74 | 5.76 | 5.87 | 70 | -24.8 | 92.7 | 6.17 | 5.74 | 35.5 | growth at 10 µM [7]: 97.3%; IC50 (MDA-MB-231 [8]): > 50 µM; growth at 10 µM (PC-3): 71.8%; GI50 (Malme-3M): 6.9 µM; GI50 (UACC-257): 6.97 µM
CC(C)=CCC/C(C)=C/CC/C(C)=C/CC[C@]1(C)CCc2c3c(c(C)c(C)c2O1)OCN(CCCCO)C3 | 116 | 1.84 | 69.6 | > 10 | 3.45 | 5.95 | 100 | > 10 | 14.8 | > 10 | 5.99 | 2.87 | > 10 | 2.34 | 74.2 | 35.8 | 97.2 | > 10 | > 10 | 53.9 | growth at 10 µM [7]: 91.6%; IC50 (MDA-MB-231 [8]): 13.8 µM; growth at 10 µM (PC-3): 71.8%; GI50 (Malme-3M): > 10 µM; GI50 (UACC-257): 1.73 µM
CC(C)=CCC/C(C)=C/CC/C(C)=C/CC[C@]1(C)CCc2c3c(cc(C)c2O1)OCN(CCCCO)C3 | 103 | 9.78 | 27.4 | 17.5 | 14.5 | 16.2 | 99.3 | 17.7 | -90.5 | 19.1 | 21 | 8.33 | 14.8 | 17.9 | 41.5 | -35.3 | 57.3 | 16.4 | 16.3 | -31.8 | growth at 10 µM [7]: 44.8%; IC50 (MDA-MB-231 [8]): > 5 µM; growth at 10 µM (PC-3): 61.4%; GI50 (Malme-3M): 22.4 µM; GI50 (UACC-257): 11.4 µM
COc1ccc(CCN2COc3cc(C)c4c(c3C2)CC[C@@](C)(CC/C=C(\C)CC/C=C(\C)CCC=C(C)C)O4)cc1OC | 83.2 | 1.48 | 88.8 | 1.64 | 3.32 | 1.76 | 112 | 2.13 | -71.3 | 1.96 | 1.79 | 1.85 | 1.8 | 1.94 | 45.2 | 0.05 | 99.2 | 1.94 | 1.75 | -51.1 | growth at 10 µM (PC-3): 62.1%; GI50 (Malme-3M): 2.03 µM; GI50 (UACC-257): 5.58 µM
